Results gathered from unrelated publications.
Compare with care: the assays were run in different laboratories.
Target: Tyrosine-protein kinase Lck (LCK, Homo sapiens, UniProt P06239)

SMILES | assay | setting | endpoint | result
Cn1cncc1[C@](O)(COc1ccc(C#N)cc1-c1ccc(OC(F)(F)F)cc1)c1ccc(C#N)cc1 | cell-free assay, competition with immobilised ligand | 1 µM | remaining binding | 82%
CC(C)(C)c1cc(C=C(C#N)C#N)cc(Br)c1O | enzyme activity, inhibitor | 0.5 µM | remaining activity | 87.8%
Nc1ncc(-c2nc(N3CCOCC3)nc(N3CCOCC3)n2)c(C(F)F)n1 | enzyme activity, inhibitor | 10 µM | remaining activity | 92%
O=c1[nH]c2ccccc2n1C1CCN(Cc2ccc(-c3[nH]c4cc5ncnc5cc4nc3-c3ccccc3)cc2)CC1 | enzyme activity, inhibitor | 0.5 µM | remaining activity | 98.2%
C#Cc1n[nH]c2c(-c3cn([C@@H](C)c4ccccc4)c(=O)[nH]c3=O)cc(F)cc12 | enzyme activity, inhibitor | 0.1 µM | inhibition | 10.5%
Cc1nn(C)cc1-c1nc2c(N3CCN(Cc4ccc(Cl)cc4)CC3)c(Cl)cnc2[nH]1 | binding, competition with immobilised ligand | 1 µM | remaining binding | 100%
Clc1ccc2c(C3CCN(CCc4c[nH]c5ccccc45)CC3)c[nH]c2c1 | enzyme activity, inhibitor | 10 µM | inhibition | 66%
N#CC1(c2ccccn2)CCN(Cc2cc(C(=O)O)c(=O)n3ccccc23)CC1 | cell-free assay, competition with immobilised ligand | 1 µM | remaining binding | 97%
COc1ncccc1-c1cnn2ccc(N3CCN(C(=O)OC(C)C)CC3)nc12 | binding, competition with immobilised ligand | 1 µM | remaining binding | 100%
C#Cc1n[nH]c2c(-c3cn([C@@H](C)c4ccccn4)c(=O)[nH]c3=O)cc(F)cc12 | enzyme activity, inhibitor | 0.1 µM | inhibition | 8.8%
Cn1cc(-c2cc(F)cc(N3CCn4c(cc5c4CCCC5)C3=O)c2CO)cc(Nc2ccc(N3CCN(C4COC4)CC3)cn2)c1=O | enzyme activity, inhibitor | 0.1 µM | inhibition | -1%
